Measurements: ChEMBL document CHEMBL1123593, “2,4-diamino-6,7-dimethoxyquinazolines. 1. 2-[4-(1,4-benzodioxan-2-ylcarbonyl)piperazin-1-yl] derivatives as alpha 1-adrenoceptor antagonists and antihypertensive agents” (J Med Chem, 1987)
Activity calls are given as the source filed them. The calls are words filed in the database; no cut-off is given here.

How the values were obtained:
Rattus norvegicus [1] = assay: Percent reduction in blood pressure in spontaneously hypertensive rats (SHR) at peroral dose of 5 mg/kg was determined after 6 hr; type: functional; conditions: route oral
Procedure, shortened: (§1)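 Single oral gavage dose of 5 mg/kg to groups of six spontaneously hypertensive rats, all with starting systolic pressure above 175 mmHg. Rats were warmed at 33 °C for 20–30 min before readings. Systolic pressure was taken by tail cuff with a variable capacitance transducer, predose and at 1, 2, 4 and 6 h. Percent reduction from predose is given. Saline-dosed controls (n = 10) were run.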

Rattus norvegicus [2] = assay: Percent reduction in blood pressure in spontaneously hypertensive rats (SHR) at peroral dose of 5 mg/kg was determined after 1 hr; type: functional; conditions: route oral; procedure, shortened: as §1
[3] = target: T1, Adrenergic receptor alpha-1 (Rattus norvegicus, UniProt P15823+P23944+P43140); assay: Compound was tested for its binding affinity for alpha-1 adrenergic receptor site by displacement of [3H]prazosin at 0.15 nM concentration
T1 sequence (P15823 whole entry): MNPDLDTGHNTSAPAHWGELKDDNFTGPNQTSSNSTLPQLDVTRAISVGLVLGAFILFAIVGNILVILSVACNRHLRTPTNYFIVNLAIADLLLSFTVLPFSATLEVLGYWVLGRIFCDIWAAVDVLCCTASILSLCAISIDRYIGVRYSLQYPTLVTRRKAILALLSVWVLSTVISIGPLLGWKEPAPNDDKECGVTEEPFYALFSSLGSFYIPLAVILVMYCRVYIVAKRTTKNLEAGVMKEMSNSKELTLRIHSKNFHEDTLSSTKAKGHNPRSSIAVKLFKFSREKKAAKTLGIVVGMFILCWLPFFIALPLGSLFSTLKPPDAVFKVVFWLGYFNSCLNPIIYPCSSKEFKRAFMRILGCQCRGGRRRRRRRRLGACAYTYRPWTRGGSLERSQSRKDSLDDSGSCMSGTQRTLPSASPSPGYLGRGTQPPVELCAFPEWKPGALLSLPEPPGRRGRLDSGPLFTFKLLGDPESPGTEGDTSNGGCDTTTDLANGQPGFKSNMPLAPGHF
T1 sequence (P23944 whole entry): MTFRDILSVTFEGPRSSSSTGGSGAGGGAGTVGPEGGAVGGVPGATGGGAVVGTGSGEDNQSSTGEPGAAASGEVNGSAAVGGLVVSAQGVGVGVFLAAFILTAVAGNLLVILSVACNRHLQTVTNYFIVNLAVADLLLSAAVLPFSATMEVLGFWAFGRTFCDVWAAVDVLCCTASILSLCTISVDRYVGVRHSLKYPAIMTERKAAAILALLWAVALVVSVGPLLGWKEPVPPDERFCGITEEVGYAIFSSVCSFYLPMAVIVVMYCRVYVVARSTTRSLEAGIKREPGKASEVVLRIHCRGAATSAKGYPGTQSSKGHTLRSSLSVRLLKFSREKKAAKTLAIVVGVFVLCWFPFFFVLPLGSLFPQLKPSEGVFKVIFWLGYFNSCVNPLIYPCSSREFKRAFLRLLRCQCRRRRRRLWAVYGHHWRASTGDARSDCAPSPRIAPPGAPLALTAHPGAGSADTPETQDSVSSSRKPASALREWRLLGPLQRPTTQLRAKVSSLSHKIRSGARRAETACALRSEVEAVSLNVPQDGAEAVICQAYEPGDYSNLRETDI
T1 sequence (P43140 whole entry): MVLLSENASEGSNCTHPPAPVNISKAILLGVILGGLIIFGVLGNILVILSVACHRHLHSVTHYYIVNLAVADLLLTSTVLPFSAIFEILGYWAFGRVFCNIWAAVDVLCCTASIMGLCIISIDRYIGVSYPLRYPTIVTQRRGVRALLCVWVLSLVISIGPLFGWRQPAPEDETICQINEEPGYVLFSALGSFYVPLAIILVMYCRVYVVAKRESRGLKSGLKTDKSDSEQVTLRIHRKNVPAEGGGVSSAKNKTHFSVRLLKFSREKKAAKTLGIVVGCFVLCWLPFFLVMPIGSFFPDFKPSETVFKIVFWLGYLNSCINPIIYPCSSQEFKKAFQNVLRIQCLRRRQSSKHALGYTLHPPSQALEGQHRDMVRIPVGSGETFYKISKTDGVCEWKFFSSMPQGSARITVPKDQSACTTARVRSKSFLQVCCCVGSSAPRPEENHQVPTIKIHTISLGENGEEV

[4] = target: T2, Adrenergic receptor alpha-1 (Homo sapiens) (UniProt P35348+P25100+P35368); assay: Antagonist activity against post junctional alpha-1 adrenergic receptor was measured by Kerbs super fused rabbit pulmonary artery preparations labeled with [3H]- norepinephrine.; type: functional; conditions: Oryctolagus cuniculus; target entry is the homologue from another species
Procedure, shortened: (§2)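 Rabbit pulmonary artery superfused in Krebs after [3H]-noradrenaline labelling, with transmural electrical stimulation (3 Hz, 0.05 h). Postjunctional response was read as contraction on an isometric transducer. Percent antagonism was plotted against compound concentration. EC40-post, the concentration giving 40% reduction of contractile response, was read from the graph. Values are averaged from two experiments, six for some.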

[5] = target: T3, Adrenergic receptor alpha-2 (Homo sapiens) (UniProt P08913+P18825+P18089); conditions: Oryctolagus cuniculus; Pulmonary artery
[6] = target: T3, Adrenergic receptor alpha-2 (Homo sapiens); assay: Antagonist activity against prejunctional alpha-2 adrenergic receptor was measured by Kerbs super fused rabbit pulmonary artery preparations labeled with [3H]- norepinephrine; NA means no activity.; type: functional; conditions: Oryctolagus cuniculus; target entry is the homologue from another species
Procedure, shortened: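 [3H]-noradrenaline-labelled rabbit pulmonary artery, Krebs-superfused and stimulated transmurally (3 Hz, 0.05 h). Prejunctional action was read as [3H] overflow by liquid scintillation counting and plotted against compound concentration. EC40-pre, the concentration producing a 40% increase in [3H] overflow, was read from the graph. Values are averaged from two experiments, six for some.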

[7] = target: T2, Adrenergic receptor alpha-1 (Homo sapiens); assay: Antagonist activity against post junctional Alpha-1 adrenergic receptor was measured by Kerbs super fused rabbit pulmonary artery preparations labeled with [3H]- norepinephrine.; type: functional, tissue-based; conditions: Oryctolagus cuniculus, target entry is the homologue from another species; procedure, shortened: as §2
[8] = target: T1, Adrenergic receptor alpha-1; assay: Compound was tested for its binding affinity for alpha-1 adrenoceptor site by displacement of [3H]-prazosin at 0.15 nM concentration
[9] = target: T1, Adrenergic receptor alpha-1; assay: Compound was tested for its binding affinity for alpha-1 adrenergic receptor site by displacement of [3H]prazosin at 0.15 nM concentration; remark: listed apart in the source
[10] = target: T2, Adrenergic receptor alpha-1 (Homo sapiens); assay: Antagonist activity against post junctional alpha-1 adrenergic receptor was measured by Kerbs super fused rabbit pulmonary artery preparations labeled with [3H]- norepinephrine; type: functional, tissue-based; conditions: Oryctolagus cuniculus, target entry is the homologue from another species; procedure, shortened: as §2
[11] = target: T1, Adrenergic receptor alpha-1; assay: Compound was tested for its binding affinity for alpha-1 adrenergic receptor site by displacement of [3H]prazosin at 0.15 nM concentration; remark: listed apart in the source

Compound | Ki [3] [nM] | Reduction (Rattus norvegicus [1]) [%] | Reduction (Rattus norvegicus [2]) [%] | also measured
COc1cc2nc(N3CCCN(C(=O)C4COc5ccccc5O4)CC3)nc(N)c2cc1OC (configuration not stated) | 1.6 | 12 | 22 | 
COc1cc2nc(N3CCN(C(=O)C4Oc5ccccc5OC4C)CC3)nc(N)c2cc1OC (cis isomer) [listing 1 of 2 here] |  |  |  | EC40 [4]: 27 nM; EC40 [5]: inactive
COc1cc2nc(N3CCN(C(=O)C4COc5ccc(S(=O)(=O)N(C)C)cc5O4)CC3)nc(N)c2cc1OC (configuration not stated) | 6.5 | 8 | 10 | 
COc1cc2nc(N3CCN(C(=O)c4ccco4)CC3)nc(N)c2cc1OC [PRAZOSIN] |  | 29 | 33 | EC40 [4]: 4.5 nM
COc1cc2nc(N3CCN(C(=O)C4COc5ccccc5O4)CC3)nc(N)c2cc1OC (stereo in doubt; 1) |  |  |  | EC40 [4]: 50 nM
COc1ccc2c(c1)OCC(C(=O)N1CCN(c3nc(N)c4cc(OC)c(OC)cc4n3)CC1)O2 (configuration not stated) |  | 23 | 34 | EC40 [6]: inactive; EC40 [7]: 10 nM; Ki [8]: 5.6 nM
COc1cc2nc(N3CCN(C(=O)C4CCOc5ccccc5O4)CC3)nc(N)c2cc1OC (configuration not stated) | 3.8 | 16 | 21 | 
COc1cc2nc(N3CCN(C(=O)C4COc5ccccc5O4)CC3)nc(N)c2cc1OC (single isomer, unassigned; (+)) |  |  |  | EC40 [4]: 7 nM
COc1cc2nc(N3CCN(C(=O)C4COc5ccccc5O4)CC3)nc(N)c2cc1OC (single isomer, unassigned; (-)) [DOXAZOSIN] | 2.2 |  |  | Reduction (Rattus norvegicus [2]; 5 mg/kg): 12%
COc1cc2nc(N3CCN(C(=O)C4COc5cccc(OC)c5O4)CC3)nc(N)c2cc1OC (configuration not stated) |  | 13 | 14 | Ki [9]: 2.4 nM
COc1cc2nc(N3CCN(C(=O)C4Oc5ccccc5OC4C)CC3)nc(N)c2cc1OC (trans isomer) [listing 1 of 2 here] | 2.1 |  |  | Reduction (Rattus norvegicus [1]; 5 mg/kg): 21%; Reduction (Rattus norvegicus [2]; 5 mg/kg): 21%
COc1cc2nc(N3CCN(C(=O)C4COc5ccccc5O4)C(C)C3)nc(N)c2cc1OC (configuration not stated) | 6.5 | 13 | 18 | 
COc1cc2nc(N3CCN(C(=O)C4COc5ccccc5O4)CC3)nc(N)c2cc1OC (stereo in doubt; 1) [DOXAZOSIN] | 1.1 |  |  | Reduction (Rattus norvegicus [1]; 5 mg/kg): 27%; Reduction (Rattus norvegicus [2]; 5 mg/kg): 23%
COc1cc2nc(N3CCN(C(=O)C4Oc5ccccc5OC4C)CC3)nc(N)c2cc1OC (trans isomer) [listing 2 of 2 here] |  |  |  | EC40 [4]: 13 nM; EC40 [5]: inactive
COc1cc2nc(N3CCN(C(=O)C4Oc5ccccc5OC4C)CC3)nc(N)c2cc1OC (cis isomer) [listing 2 of 2 here] | 0.7 |  |  | Reduction (Rattus norvegicus [1]; 5 mg/kg): 25%; Reduction (Rattus norvegicus [2]; 5 mg/kg): 23%
COc1cc2nc(N3CCN(C(=O)C4COc5cccc(C(C)C)c5O4)CC3)nc(N)c2cc1OC (configuration not stated) | 6.7 | 3 | 6 | EC40 [10]: 130 nM; EC40 [5]: inactive
COc1cc2nc(N3CCN(C(=O)C4(C)COc5ccccc5O4)CC3)nc(N)c2cc1OC (configuration not stated) |  | 9 | 8 | Ki [11]: 1.5 nM
COc1cc2nc(N3CCN(C(=O)C4COc5ccccc5O4)CC3)nc(N)c2cc1OC (single isomer, unassigned; (+)) [DOXAZOSIN] | 2.6 |  |  | Reduction (Rattus norvegicus [1]; 5 mg/kg): 24%; Reduction (Rattus norvegicus [2]; 5 mg/kg): 27%
COc1cc2nc(N3CCN(C(=O)C4COc5ccccc5O4)CC3)nc(N)c2cc1OC (single isomer, unassigned; (-)) |  |  |  | EC40 [4]: 40 nM

Further lines, with some results ahead:

Ki [3] [nM] | Compound | Reduction (Rattus norvegicus [1]) [%] | Reduction (Rattus norvegicus [2]) [%] | also measured
7.8 | COc1cc2nc(N3CCN(C(=O)C4COc5cc(C)c(C)cc5O4)CC3)nc(N)c2cc1OC (configuration not stated) | 20 | 14 | 
3 | COc1cc2nc(N3CCN(C(=O)C4COc5ccc(C(C)=O)cc5O4)CC3)nc(N)c2cc1OC (configuration not stated) | 24 | 19 | 
13.3 | COc1cc2nc(N3CCN(C(=O)C4COc5cc(Cl)c(Cl)cc5O4)CC3)nc(N)c2cc1OC (configuration not stated) | 9 | 6 | 
3.7 | COc1cc2nc(N3CCN(C(=O)C4COc5cccc(C)c5O4)CC3)nc(N)c2cc1OC (configuration not stated) | 22 | 16 | EC40 [4]: 26 nM; EC40 [5]: inactive
12.6 | COc1cc2nc(N3CCN(C(=O)C4COc5cc(Cl)ccc5O4)CC3)nc(N)c2cc1OC (configuration not stated) | 23 | 27 | 
6.4 | COc1cc2nc(N3CCN(C(=O)C4COc5cc(C(C)=O)ccc5O4)CC3)nc(N)c2cc1OC (configuration not stated) | 24 | 26 | 
